# Data published in ChEMBL document CHEMBL4145607, “Tamarixetin Exhibits Anti-inflammatory Activity and Prevents Bacterial Sepsis by Increasing IL-10 Production” (J Nat Prod, 2018).
# The source made the active and inactive calls. The calls are words filed in the database; no cut-off is given here.
# Legend:
# Mus musculus [1] = assay: Antiseptic activity in Balb/c mouse model of Escherichia coli K1 infection-induced sepsis assessed as reduction in bacterial count in lungs at 1 mg/kg, ip pretreated for 1 hr followed by Escherichia coli K1 infection measured after 12 hrs; type: functional, organism-based
# Procedure, shortened: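 Pretreatment was 1 mg·kg−1 i.p. 1 h before i.p. E. coli K1 (1 × 10^6 CFU per mouse) in BALB/c mice. At 12 h, lungs, liver and kidneys were homogenized in PBS and diluted 1:1000. 10 μL was plated on LB agar, incubated 24 h at 37 °C, and colonies counted.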
# Mus musculus [2] = assay: Antiinflammatory activity in Balb/c mouse model of LPS-induced endotoxemia assessed as increase in IL10 producing dendritic cells in splenocyte at 1 mg/kg, ip pretreated for 1 hr followed by LPS-challenge measured after 12 hrs by flow cytometric analysis; type: functional, organism-based
# BMDC [3] = assay: Inhibition of LPS-induced immune response in C57BL/6 mouse BMDC assessed as reduction in IL-12p70 secretion at 25 uM treated 6 hrs post LPS-challenge measured after 60 to 120 mins by ELISA; type: functional, cell-based
# Procedure, shortened: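 Bone marrow DCs from 6-week-old female C57BL/6 mice, RBC-lysed, cultured in RPMI-1640/10% FBS with 10 ng/mL rmGM-CSF, 37 °C, 5% CO2. Cells given LPS 50 ng/mL for 6 h, then 25 μM compound added for 30, 60, 90 or 120 min. Supernatant TNF-α, IL-6, IL-10, IL-12p70 measured by sandwich ELISA. Mean ± SEM, compared with LPS-only DCs.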
# Mus musculus [4] = assay: Antiinflammatory activity in Balb/c mouse model of LPS-induced endotoxemia assessed as reduction in serum ALT level at 1 mg/kg, ip pretreated for 1 hr followed by LPS-challenge measured after 12 hrs by ELISA; type: functional, organism-based
# Procedure, shortened: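 In BALB/c mice, 1 mg·kg−1 i.p. was given 1 h before LPS 10 mg·kg−1 i.p. After 12 h, serum AST, ALT and BUN were measured by ELISA. Means ± SEM.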
# Mus musculus [5] = assay: Antiseptic activity in Balb/c mouse model of Escherichia coli K1 infection-induced sepsis assessed as reduction in serum endotoxin level at 1 mg/kg, ip pretreated for 1 hr followed by Escherichia coli K1 infection measured after 12 hrs by chromogenic assay; type: functional, organism-based
# Procedure, shortened: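 BALB/c mice dosed i.p. 1 h before i.p. E. coli K1 (1 × 10^6 CFU per mouse), sera taken at 12 h. Serum diluted 10-fold in endotoxin-free PBS, LAL chromogenic end-point assay; background subtracted, quantified against E. coli endotoxin standard, reported as EU·mL−1.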
# Mus musculus [6] = assay: Antiseptic activity in Balb/c mouse model of Escherichia coli K1 infection-induced sepsis assessed as reduction in serum TNFalpha level at 1 mg/kg, ip pretreated for 1 hr followed by Escherichia coli K1 infection measured after 2 hrs by ELISA; type: functional, organism-based
# Procedure, shortened: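 BALB/c mice received 1 mg·kg−1 i.p. 1 h before i.p. E. coli K1 RS218, 1 × 10^6 CFU per mouse. Serum was collected at 2 h, and TNF-α, IL-6 and IL-10 were quantified by sandwich ELISA. Means ± SEM.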
# BMDC [7] = assay: Inhibition of Escherichia coli K1 infection-induced immune response in C57BL/6 mouse BMDC assessed as reduction in IL-12p70 secretion at 25 uM pretreated for 60 to 120 mins followed by Escherichia coli K1 infection for 6 hrs by ELISA; type: functional, cell-based
# Procedure, shortened: (§1)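 BMDCs from C57BL/6 mice were given 25 μM compound and E. coli K1, […]. Timing was: compound 30 min before a 6 h infection; cotreatment for 6 h; or compound for 30–120 min with 6 h infection. Supernatant cytokines (TNF-α, IL-6, IL-10, IL-12p70) were measured by ELISA. At least three experiments in triplicate.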
# Mus musculus [8] = assay: Antiinflammatory activity in Balb/c mouse model of LPS-induced endotoxemia assessed as increase in IL10 producing Tr1 population in splenocyte at 1 mg/kg, ip pretreated for 1 hr followed by LPS-challenge measured after 12 hrs by flow cytometric analysis; type: functional, organism-based
# BMDC [9] = assay: Inhibition of Escherichia coli K1 infection-induced immune response in C57BL/6 mouse BMDC assessed as increase in IL10 secretion at 25 uM pretreated for 60 to 120 mins followed by Escherichia coli K1 infection for 6 hrs by ELISA; type: functional, cell-based; procedure, shortened: as §1
# Mus musculus [10] = assay: Antiinflammatory activity in Balb/c mouse model of LPS-induced endotoxemia assessed as increase in IL10 producing B10 population in splenocyte at 1 mg/kg, ip pretreated for 1 hr followed by LPS-challenge measured after 12 hrs by flow cytometric analysis; type: functional, organism-based
# BMDC [11] = assay: Inhibition of Escherichia coli DH5alpha infection-induced immune response in C57BL/6 mouse BMDC assessed as increase in IL10 secretion at 25 uM pretreated for 60 to 120 mins followed by Escherichia coli DH5alpha infection for 6 hrs by ELISA; type: functional, cell-based
# Procedure, shortened: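 C57BL/6 BMDCs received 25 μM compound and E. coli DH5α, 3 × 10^6 CFU·mL−1. Schedules were: compound 30 min before a 6 h infection; co-addition for 6 h; or compound for 30, 60, 90 or 120 min plus 6 h infection. Supernatant TNF-α, IL-6, IL-10 and IL-12p70 were measured by ELISA. At least three experiments in triplicate.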
# Mus musculus [12] = assay: Antiseptic activity in Balb/c mouse model of Escherichia coli K1 infection-induced sepsis assessed as increase in survival rate at 1 mg/kg, ip pretreated for 1 hr followed by Escherichia coli K1 infection measured up to 20 hrs relative to control; type: functional
compound,measurement,setting,value
COc1ccc(-c2oc3cc(O)cc(O)c3c(=O)c2O)cc1O [TAMARIXETIN],Activity,Mus musculus [1],Active
same,Activity,Mus musculus [2],Active
same,inhibition,BMDC [3],inactive
same,Activity,Mus musculus [4],Active
same,Activity,Mus musculus [5],Active
same,Activity,Mus musculus [6],Active
same,inhibition,BMDC [7],inactive
same,Activity,Mus musculus [8],Active
same,inhibition,BMDC [9],inactive
same,Activity,Mus musculus [10],Active
same,inhibition,BMDC [11],inactive
same,Activity,Mus musculus [12],60%
